CFTR F508del cor: CFTR F508del correction in bronchial cells. CFBE cells, YFP halide quenching; stimulated with forskolin plus potentiator P3; % fluorescence drop versus neutral controls. activity (quench increase), % at 7.58 µM. 350,000 tested, 0.36% active;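 active = mean added fluorescence quench of at least 8% versus neutral control, with both replicates also reaching 8%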;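 note: cells transiently co-express mutant CFTR-F508del with the halide-sensitive YFP; corrector assay measuring rescue of mutant channel to the surface after 24 h compound exposure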
MC4R antag cAMP: antagonists of human melanocortin 4 receptor (MC4R); P32245; 360,000 tested, 0.48% active; inhibition, % at 6.5 µM; MC4R-expressing cells, MTII-stimulated cAMP, LANCE TR-FRET; AID 540295;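 active = inhibition above its plate's cutoff, the mean of tested wells on that plate plus 3 SD, cut at about 29% in these data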
Target sequence (P32245 whole entry, looked up): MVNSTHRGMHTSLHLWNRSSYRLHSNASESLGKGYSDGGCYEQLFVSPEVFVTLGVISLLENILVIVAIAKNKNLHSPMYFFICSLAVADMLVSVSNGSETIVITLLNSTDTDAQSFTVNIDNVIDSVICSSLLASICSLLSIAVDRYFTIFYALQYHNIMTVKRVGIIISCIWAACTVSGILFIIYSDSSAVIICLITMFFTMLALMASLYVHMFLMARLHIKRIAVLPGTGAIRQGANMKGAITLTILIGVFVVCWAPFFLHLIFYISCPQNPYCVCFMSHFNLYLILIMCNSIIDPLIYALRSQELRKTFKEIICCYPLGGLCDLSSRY
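System: U2OS cells stably expressing human melanocortin 4 receptor (MC4R). Reagent: Melanotan II challenge after compound preincubation. Doses: 6.5 µM. Times: 30-min compound, 1-h challenge, 1-h detection, room temperature. Measured by: TR-FRET with Eu-cAMP and labeled anti-cAMP, 671 nm. Replicates: singlicate.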
MC4R barr agon: agonists of human melanocortin 4 receptor (MC4R) beta-arrestin; P32245; U2OS MC4R beta-arrestin complementation, luminescence; percent of melanotan II response, DMSO zero; activation, % at 8.9 µM; 360,000 tested, 0.98% active;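 active = activation above a per-plate cutoff, the mean activation of sample wells on that plate plus 3 SD, cut at about 8% in these data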
SMARCA2 activ: activators of SMARCA2 function; MG213 cells, MMTV-luciferase reporter, dexamethasone, overnight; activation, % at 9.1 µM; 370,000 tested, 1% active; AID 652017; in the data active = activation above about 7.8%
MC4R barr conf: human MC4R beta-arrestin agonism confirmation; shares compounds with MC4R barr agon; U2OS MC4R beta-arrestin recruitment, luminescence; scaled DMSO 0%, Melanotan II 100%; activation, % at 8.9 µM; 2,400 tested, 31% active; AID 602192;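 active = mean activation across replicates above the hit cutoff set in the earlier primary screen, cut at about 8% in these data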
MOR-DOR barr ag: OPRM1-OPRD1 heterodimer agonism counter-screen; shares compounds with MC4R barr agon; U2OS PathHunter beta-arrestin, beta-gal luminescence; percent of deltorphin B response, DMSO zero; activation, % at 9.2 µM; 2,400 tested, 5.8% active; AID 602194;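 active = mean activation across replicates exceeds the hit threshold derived in the earlier primary screen, cut at about 18% in these data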
A number is an active result; . = inactive; / = no result shown. A selection: hits, their analogues and other compounds. The true share with any hit is near 2.1%.

SMILES	CFTR F508del cor	MC4R antag cAMP	MC4R barr agon	SMARCA2 activ	MC4R barr conf	MOR-DOR barr ag
CCOc1ccccc1NC(=O)c1ccc2[nH]c(C)c(C)c2c1	.	.	11.6	.	.	.
CCn1c(=O)cc(SCC(=O)NCc2ccc(C)cc2)c2ccccc21	/	.	.	.	/	/
COc1ccc(NC(=O)Cc2c(SC)c3ccccc3n2Cc2ccccc2)cc1	/	.	24.4	.	.	.
Cc1ccc(S(=O)(=O)N(C)C[C@H]2OCCCC[C@H](C)Oc3ccc(NC(=O)Nc4ccccc4)cc3C(=O)N([C@@H](C)CO)C[C@@H]2C)cc1	.	/	/	/	/	/
COc1ccc(NC(=O)COC(=O)c2ccc(N3CCCC3=O)cc2)cc1	.	.	.	.	/	/
CC(=O)Nc1cc(-c2ccc(C(=O)NC3CC3)cc2)cn2c(-c3cccc(C(F)(F)F)c3)cnc12	.	.	11.1	.	20.4	.
CN(CC(=O)Nc1ccccc1C(F)(F)F)C(=O)c1ccc(-c2ccc(Cl)cc2)o1	.	.	.	.	/	/
COc1ccc(-c2sc3cc(OC)c(OC)cc3c2C#CCO)cc1	.	.	18	.	16	.
C[C@@H]1CCCCO[C@H](CN(C)C(=O)CCCN(C)C)[C@H](C)CN([C@@H](C)CO)C(=O)c2cc(NC(=O)Nc3ccc(F)cc3)ccc2O1	.	/	/	/	/	/
O=C(NC(=S)Nc1ccc(NC(=O)c2ccco2)cc1)c1ccccc1	.	.	.	.	/	/
NS(=O)(=O)c1ccc(CCNc2nc3c(-c4cccc(F)c4)nnn3c3ccccc23)cc1	/	.	14.6	.	10.7	.
O=C(NCc1ccc(-c2csnn2)cc1)c1cc(Cl)cc(Cl)c1	.	.	12.5	.	.	.
CCOc1ccc(CNC(=O)Cn2c(=O)c3cccn3c3ccccc32)cc1	.	.	21.5	.	.	.
COc1cc(/C=C2\NC(=S)NC2=O)ccc1OCc1cccc(C(=O)O)c1	.	.	.	.	/	/
Cn1nnnc1SCC(=O)NCc1ccc2c(c1)OCO2	.	.	.	.	/	/
O=C(CCN1C(=O)/C(=C\c2ccccc2)SC1=S)NNC(=O)c1cccnc1	.	.	21.1	.	.	.
Cc1ccc(S(=O)(=O)Nc2ccc3c(c2)CC(=O)N([C@@H](C)CO)C[C@@H](C)[C@@H](CN(C)CC2CCCCC2)O3)cc1	.	/	/	/	/	/
CCc1c(C)nc(N)n2c(SCC(=O)Nc3ccccc3OC)nnc12	.	.	.	.	/	/
C[C@H]1CN([C@@H](C)CO)C(=O)c2ccccc2-c2ccccc2CO[C@@H]1CN(C)C(=O)NC1CCCCC1	.	/	/	/	/	/
COc1ccc(-c2ccc3oc(-c4ccc(OC)cc4)c(C#CCO)c3c2)cc1	9.3	.	18	.	15	.
CO[C@H]1CN(C)C(=O)c2ccc(NC(=O)C3CC3)cc2OC[C@@H](C)N(C(=O)c2ccncc2)C[C@H]1C	.	/	/	/	/	/
CNC[C@@H]1Oc2ccc(NC(=O)Nc3cccc4ccccc34)cc2C(=O)N([C@H](C)CO)C[C@@H]1C	.	/	/	/	/	/
Cc1ccc(Cc2c(-c3ccc(C)cc3)nc3cc(C)ccn23)cc1	.	.	.	.	/	/
CCCC(=O)Nc1ccc2c(c1)C(=O)N(C)[C@@H]1CC[C@@H](CC(=O)NCC3CC3)O[C@@H]1CO2	.	/	/	/	/	/
CCCc1cc(=O)oc2c(C)c3occ(C)c3cc12	/	.	18	.	.	.
SMILES	CFTR F508del cor	MC4R antag cAMP	MC4R barr agon	SMARCA2 activ	MC4R barr conf	MOR-DOR barr ag
Cc1c([N+](=O)[O-])cc(C(=O)Nc2ccc(NC(=O)c3ccco3)cc2)cc1[N+](=O)[O-]	.	.	10.1	.	.	.
CCCCNC(=S)N(C)/N=C/c1ccc(OCC(=O)Nc2c(C)cc(C)cc2C)c(OC)c1	/	.	14.1	.	11.3	.
CCCCOC(=O)Cn1c(=N)n(CCN2CCOCC2)c2ccccc21	/	.	.	.	/	/
C[C@@H]1CCCCO[C@@H](CN(C)CC2CCCCC2)[C@@H](C)CN([C@@H](C)CO)C(=O)c2cc(NS(=O)(=O)c3ccccc3)ccc2O1	.	/	/	/	/	/
Cc1ccc(Oc2ccc(Cl)cc2NC(=O)c2ccc(F)cc2F)cc1	.	.	10.8	.	.	.
Cc1nn(-c2nc3ccccc3s2)c(C)c1Oc1ccccc1O	/	.	22	/	.	.
C[C@@H]1CN([C@@H](C)CO)C(=O)c2cc(C#Cc3ccncc3)cnc2O[C@H]1CN(C)CC1CCCC1	.	/	/	/	/	/
O=C1COc2ccc(C(=O)COC(=O)c3sc4ccccc4c3Cl)cc2N1	/	.	12	.	.	.
COCc1cc(C)nc(SCC(=O)Nc2ccc3[nH]c(=O)[nH]c3c2)c1C#N	.	.	.	.	/	/

Bioassay records: PubChem BioAssay, several laboratories
